This note sets out measurements from ChEMBL document CHEMBL4715770, “Inhibition of Low Molecular Weight Protein Tyrosine Phosphatase by an Induced-Fit Mechanism” (J Med Chem, 2016).

The target of assay [1] is Tyrosine-protein phosphatase non-receptor type 6 (Homo sapiens, UniProt P29350). Briefly: Inhibition of His-tagged SHP1 (unknown origin) expressed in Escherichia coli BL21 cells using para-nitrophenyl phosphate as substrate incubated for 5 to 10 mins by microplate reader based spectrophotometric analysis.
Assay [2] can be described thus: Inhibition of His-tagged PTP-H1 (unknown origin) expressed in Escherichia coli BL21 cells using para-nitrophenyl phosphate as substrate incubated for 5 to 10 mins by microplate reader based spectrophotometric analysis. More on the design: species or system Homo sapiens. The procedure, abridged:
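Enzyme at 5-20 nM was added to substrate plus a range of inhibitor concentrations and run 5-10 min at room temperature. Quenched with 5N NaOH and p-nitrophenol read at 405 nm (ε 18,000 M-1cm-1), with a no-enzyme background correction. IC50 from curve fitting.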

Assay [3] concerns the target Tyrosine-protein phosphatase non-receptor type 13 (Homo sapiens, UniProt Q12923). Briefly: Inhibition of His-tagged FAP1 (unknown origin) expressed in Escherichia coli BL21 cells using para-nitrophenyl phosphate as substrate incubated for 5 to 10 mins by microplate reader based spectrophotometric analysis.
The target of assay [4] is T1, Receptor-type tyrosine-protein phosphatase C (Homo sapiens, UniProt P08575).
T1 sequence (P08575 whole entry): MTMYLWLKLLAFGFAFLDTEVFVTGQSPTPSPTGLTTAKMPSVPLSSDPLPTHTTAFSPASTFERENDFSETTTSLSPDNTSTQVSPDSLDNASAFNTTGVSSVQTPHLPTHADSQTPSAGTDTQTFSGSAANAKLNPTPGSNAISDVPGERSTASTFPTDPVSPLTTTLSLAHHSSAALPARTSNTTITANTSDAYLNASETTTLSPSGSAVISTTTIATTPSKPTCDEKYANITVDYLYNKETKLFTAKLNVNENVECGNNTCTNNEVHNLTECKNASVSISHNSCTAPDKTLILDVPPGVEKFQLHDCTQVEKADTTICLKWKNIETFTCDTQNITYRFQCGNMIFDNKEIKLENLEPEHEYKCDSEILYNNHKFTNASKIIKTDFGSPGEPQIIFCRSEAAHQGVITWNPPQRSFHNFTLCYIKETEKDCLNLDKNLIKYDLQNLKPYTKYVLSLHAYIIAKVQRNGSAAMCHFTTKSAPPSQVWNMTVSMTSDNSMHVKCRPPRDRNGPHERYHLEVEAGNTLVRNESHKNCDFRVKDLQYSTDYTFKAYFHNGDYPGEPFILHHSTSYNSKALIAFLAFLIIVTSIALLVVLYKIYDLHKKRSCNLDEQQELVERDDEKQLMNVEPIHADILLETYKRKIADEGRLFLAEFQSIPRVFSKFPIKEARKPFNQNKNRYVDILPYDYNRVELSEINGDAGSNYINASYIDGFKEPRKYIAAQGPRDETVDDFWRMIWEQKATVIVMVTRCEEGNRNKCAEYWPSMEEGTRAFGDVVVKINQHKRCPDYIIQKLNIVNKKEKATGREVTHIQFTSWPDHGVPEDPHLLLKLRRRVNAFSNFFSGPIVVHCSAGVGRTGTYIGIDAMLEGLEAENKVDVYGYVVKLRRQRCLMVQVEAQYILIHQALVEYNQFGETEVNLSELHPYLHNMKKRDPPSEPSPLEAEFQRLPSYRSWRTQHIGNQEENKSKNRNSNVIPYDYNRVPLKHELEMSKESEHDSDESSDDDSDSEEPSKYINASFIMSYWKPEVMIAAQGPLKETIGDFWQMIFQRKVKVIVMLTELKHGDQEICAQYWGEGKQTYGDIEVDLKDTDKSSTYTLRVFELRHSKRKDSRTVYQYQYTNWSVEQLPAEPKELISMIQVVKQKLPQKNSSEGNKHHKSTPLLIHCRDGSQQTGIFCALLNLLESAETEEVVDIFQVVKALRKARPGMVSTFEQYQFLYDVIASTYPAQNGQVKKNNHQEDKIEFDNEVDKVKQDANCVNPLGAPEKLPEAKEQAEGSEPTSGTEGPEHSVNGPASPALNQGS
Briefly: Inhibition of His-tagged CD45 (unknown origin) expressed in Escherichia coli BL21 cells using para-nitrophenyl phosphate as substrate incubated for 5 to 10 mins by microplate reader based spectrophotometric analysis.

The target in assay [5] is Receptor-type tyrosine-protein phosphatase beta (Homo sapiens, UniProt P23467). Put plainly: Inhibition of His-tagged PTPbeta (unknown origin) expressed in Escherichia coli BL21 cells using para-nitrophenyl phosphate as substrate incubated for 5 to 10 mins by microplate reader based spectrophotometric analysis.
The target in assay [6] is Receptor-type tyrosine-protein phosphatase mu (Homo sapiens, UniProt P28827). Put plainly: Inhibition of His-tagged PTPmu (unknown origin) expressed in Escherichia coli BL21 cells using para-nitrophenyl phosphate as substrate incubated for 5 to 10 mins by microplate reader based spectrophotometric analysis.
Assay [7] has as its target T2, Tyrosine-protein phosphatase non-receptor type 9 (Homo sapiens, UniProt P43378).
T2 sequence (P43378 whole entry): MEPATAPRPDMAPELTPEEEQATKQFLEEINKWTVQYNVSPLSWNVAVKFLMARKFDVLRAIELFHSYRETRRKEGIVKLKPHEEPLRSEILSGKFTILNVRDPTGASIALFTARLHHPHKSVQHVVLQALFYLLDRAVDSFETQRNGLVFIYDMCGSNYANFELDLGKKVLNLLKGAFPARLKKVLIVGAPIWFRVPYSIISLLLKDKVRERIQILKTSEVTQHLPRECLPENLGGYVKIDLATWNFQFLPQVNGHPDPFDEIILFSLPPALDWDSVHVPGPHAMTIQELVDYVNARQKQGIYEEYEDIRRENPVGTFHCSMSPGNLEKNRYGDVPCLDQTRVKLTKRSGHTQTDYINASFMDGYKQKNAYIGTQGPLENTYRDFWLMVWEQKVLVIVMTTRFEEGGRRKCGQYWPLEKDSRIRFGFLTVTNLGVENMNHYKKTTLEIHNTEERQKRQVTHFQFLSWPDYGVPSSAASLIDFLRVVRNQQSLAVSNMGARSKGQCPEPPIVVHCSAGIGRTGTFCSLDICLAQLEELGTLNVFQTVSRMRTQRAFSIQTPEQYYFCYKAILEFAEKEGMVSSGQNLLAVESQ
Briefly: Inhibition of His-tagged PTP-MEG2 (unknown origin) expressed in Escherichia coli BL21 cells using para-nitrophenyl phosphate as substrate incubated for 5 to 10 mins by microplate reader based spectrophotometric analysis.

Chain of Receptor-type tyrosine-protein phosphatase mu (P28827 whole entry): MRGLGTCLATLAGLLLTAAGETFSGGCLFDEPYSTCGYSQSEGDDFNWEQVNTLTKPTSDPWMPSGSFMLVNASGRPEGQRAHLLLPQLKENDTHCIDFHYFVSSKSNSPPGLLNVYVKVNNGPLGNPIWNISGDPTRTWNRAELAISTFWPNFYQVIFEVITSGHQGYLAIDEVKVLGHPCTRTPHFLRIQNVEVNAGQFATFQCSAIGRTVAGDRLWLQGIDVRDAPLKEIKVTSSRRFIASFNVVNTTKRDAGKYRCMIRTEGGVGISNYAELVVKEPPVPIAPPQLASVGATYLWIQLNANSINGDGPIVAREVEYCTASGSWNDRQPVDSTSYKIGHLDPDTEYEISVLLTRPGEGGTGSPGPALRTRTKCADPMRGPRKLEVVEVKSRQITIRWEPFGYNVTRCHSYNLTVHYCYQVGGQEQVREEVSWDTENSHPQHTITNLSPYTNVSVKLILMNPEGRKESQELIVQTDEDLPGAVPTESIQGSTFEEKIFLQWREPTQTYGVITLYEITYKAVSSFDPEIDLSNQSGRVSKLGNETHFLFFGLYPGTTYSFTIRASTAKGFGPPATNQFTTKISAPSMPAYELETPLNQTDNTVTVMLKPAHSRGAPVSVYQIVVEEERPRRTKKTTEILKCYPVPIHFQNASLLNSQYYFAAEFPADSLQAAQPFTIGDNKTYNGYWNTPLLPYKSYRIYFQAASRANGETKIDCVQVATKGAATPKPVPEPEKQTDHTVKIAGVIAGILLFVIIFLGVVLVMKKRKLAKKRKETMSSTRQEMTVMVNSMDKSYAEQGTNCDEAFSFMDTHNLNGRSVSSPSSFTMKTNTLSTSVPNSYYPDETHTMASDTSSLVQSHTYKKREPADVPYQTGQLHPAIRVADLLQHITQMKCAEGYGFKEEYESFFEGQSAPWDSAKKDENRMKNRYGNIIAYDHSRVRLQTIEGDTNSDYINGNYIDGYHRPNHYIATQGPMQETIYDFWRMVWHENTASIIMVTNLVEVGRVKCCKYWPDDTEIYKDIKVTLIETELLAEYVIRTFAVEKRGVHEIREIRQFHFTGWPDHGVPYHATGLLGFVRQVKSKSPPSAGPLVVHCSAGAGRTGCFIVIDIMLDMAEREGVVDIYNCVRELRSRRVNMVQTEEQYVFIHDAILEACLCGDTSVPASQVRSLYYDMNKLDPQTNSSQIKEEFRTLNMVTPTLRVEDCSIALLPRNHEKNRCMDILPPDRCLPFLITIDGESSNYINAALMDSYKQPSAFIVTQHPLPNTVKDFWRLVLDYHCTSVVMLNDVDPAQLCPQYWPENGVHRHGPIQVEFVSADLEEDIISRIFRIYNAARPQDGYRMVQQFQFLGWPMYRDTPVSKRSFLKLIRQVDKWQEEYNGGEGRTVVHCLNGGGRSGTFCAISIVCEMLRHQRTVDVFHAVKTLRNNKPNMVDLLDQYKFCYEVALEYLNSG
Chain of Tyrosine-protein phosphatase non-receptor type 13 (Q12923 whole entry): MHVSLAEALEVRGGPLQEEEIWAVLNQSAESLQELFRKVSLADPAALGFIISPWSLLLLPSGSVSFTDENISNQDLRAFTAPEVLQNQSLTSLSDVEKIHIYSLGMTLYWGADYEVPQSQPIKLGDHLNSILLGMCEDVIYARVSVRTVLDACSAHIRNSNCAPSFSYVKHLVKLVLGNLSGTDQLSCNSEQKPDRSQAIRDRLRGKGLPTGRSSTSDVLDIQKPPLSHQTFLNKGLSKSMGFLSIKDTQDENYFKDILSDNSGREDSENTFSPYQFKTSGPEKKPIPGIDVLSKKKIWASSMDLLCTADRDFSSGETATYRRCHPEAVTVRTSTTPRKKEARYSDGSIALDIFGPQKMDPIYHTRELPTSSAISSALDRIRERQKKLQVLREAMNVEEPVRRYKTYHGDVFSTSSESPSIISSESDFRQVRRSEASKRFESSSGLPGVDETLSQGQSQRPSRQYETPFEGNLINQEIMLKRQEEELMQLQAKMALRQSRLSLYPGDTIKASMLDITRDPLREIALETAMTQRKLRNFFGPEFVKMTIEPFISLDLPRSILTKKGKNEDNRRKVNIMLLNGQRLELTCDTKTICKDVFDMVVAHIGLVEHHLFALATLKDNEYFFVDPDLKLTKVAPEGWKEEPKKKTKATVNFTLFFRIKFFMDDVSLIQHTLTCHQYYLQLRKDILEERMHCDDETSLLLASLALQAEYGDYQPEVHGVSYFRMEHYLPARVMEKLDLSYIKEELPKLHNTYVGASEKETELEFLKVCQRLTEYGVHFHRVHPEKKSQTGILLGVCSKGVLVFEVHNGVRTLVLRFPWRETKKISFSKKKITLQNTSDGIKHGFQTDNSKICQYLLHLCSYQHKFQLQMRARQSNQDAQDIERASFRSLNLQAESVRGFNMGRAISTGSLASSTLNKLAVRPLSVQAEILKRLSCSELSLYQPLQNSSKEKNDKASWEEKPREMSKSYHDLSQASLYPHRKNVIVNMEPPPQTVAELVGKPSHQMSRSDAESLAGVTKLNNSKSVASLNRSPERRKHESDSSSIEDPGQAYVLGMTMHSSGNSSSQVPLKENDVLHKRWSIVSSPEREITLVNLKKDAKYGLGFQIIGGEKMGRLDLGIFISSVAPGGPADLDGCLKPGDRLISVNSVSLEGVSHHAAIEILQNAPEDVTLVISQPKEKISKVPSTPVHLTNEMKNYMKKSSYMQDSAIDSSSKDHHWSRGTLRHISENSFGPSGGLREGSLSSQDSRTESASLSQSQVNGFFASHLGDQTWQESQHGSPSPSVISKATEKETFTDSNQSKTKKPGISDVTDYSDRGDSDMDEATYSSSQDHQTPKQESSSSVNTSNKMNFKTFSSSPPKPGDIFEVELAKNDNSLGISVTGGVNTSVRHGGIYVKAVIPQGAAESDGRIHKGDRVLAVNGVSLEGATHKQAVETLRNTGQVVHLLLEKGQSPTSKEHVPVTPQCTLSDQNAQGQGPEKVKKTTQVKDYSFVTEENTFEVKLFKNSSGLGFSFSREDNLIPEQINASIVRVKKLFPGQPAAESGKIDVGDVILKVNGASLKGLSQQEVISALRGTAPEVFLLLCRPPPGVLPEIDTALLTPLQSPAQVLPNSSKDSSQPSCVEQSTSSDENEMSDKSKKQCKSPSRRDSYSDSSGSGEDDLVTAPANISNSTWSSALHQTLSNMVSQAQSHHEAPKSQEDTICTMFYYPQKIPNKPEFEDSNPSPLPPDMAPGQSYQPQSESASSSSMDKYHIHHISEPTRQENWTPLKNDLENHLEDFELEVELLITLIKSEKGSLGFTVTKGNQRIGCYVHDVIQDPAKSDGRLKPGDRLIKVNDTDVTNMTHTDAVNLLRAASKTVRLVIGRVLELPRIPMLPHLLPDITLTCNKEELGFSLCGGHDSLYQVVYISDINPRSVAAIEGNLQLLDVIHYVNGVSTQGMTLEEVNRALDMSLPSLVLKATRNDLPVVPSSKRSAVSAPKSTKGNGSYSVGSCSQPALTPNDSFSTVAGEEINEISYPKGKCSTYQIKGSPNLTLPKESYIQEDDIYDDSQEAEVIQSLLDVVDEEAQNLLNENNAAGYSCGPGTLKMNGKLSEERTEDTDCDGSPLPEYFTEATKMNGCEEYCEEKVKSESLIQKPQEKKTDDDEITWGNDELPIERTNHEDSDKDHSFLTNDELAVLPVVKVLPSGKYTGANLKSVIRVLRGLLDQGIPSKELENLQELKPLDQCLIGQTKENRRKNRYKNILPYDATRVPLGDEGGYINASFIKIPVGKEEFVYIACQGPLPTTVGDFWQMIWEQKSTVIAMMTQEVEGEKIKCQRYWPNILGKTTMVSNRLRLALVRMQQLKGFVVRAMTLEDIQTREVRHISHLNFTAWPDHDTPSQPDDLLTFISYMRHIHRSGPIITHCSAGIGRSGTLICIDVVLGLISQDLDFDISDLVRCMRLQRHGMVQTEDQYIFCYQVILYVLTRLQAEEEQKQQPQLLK
Chain of Tyrosine-protein phosphatase non-receptor type 6 (P29350 whole entry): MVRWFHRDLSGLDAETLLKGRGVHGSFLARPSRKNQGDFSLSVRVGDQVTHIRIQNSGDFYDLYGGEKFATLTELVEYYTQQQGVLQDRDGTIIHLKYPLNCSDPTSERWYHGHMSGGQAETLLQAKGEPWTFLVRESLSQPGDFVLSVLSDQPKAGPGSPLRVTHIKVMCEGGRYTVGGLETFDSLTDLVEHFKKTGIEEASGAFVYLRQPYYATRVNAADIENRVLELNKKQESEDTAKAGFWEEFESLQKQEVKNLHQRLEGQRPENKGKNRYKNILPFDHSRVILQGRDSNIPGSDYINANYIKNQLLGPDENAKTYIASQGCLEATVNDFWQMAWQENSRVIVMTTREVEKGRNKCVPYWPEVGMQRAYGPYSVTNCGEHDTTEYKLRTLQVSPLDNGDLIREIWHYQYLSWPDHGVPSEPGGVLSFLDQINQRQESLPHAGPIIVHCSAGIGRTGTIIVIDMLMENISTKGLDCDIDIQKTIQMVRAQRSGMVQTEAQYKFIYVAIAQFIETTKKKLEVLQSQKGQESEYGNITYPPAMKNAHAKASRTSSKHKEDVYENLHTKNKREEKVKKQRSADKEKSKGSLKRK

As for `Cc1c(Br)cc(NC(=O)C(c2ccccc2)S(=O)(=O)O)cc1Br` (stereo not drawn), the IC50 in assay [1], in assay [2], in assay [3], in assay [4], in assay [5] and in assay [6] was > 200 µM each time.
On to `O=C(Nc1cc(C(F)(F)F)cc(C(F)(F)F)c1)C(c1ccccc1)S(=O)(=O)O` (stereo not drawn), for which the IC50 is > 200 µM in assay [1]; > 200 µM in assay [7]; > 200 µM in assay [2]; 76 µM in assay [3]; > 200 µM in assay [4]; > 200 µM in assay [5]. Also, the half-inhibitory concentration (IC50) in assay [6] is > 200 µM.
In the case of `O=C(Nc1nc2ccc([N+](=O)[O-])cc2s1)C(c1ccccc1)S(=O)(=O)O` (stereo not drawn), the IC50 in assay [1], in assay [7], in assay [2], in assay [3], in assay [4] and in assay [5] was > 100 µM each time. Further, in assay [6], the IC50 is > 100 µM.
Take `O=C(Nc1ccc(-n2ccnc2)cc1)C(c1ccccc1)S(=O)(=O)O` (stereo not drawn): the IC50 in assay [1], in assay [7], in assay [2], in assay [3], in assay [4] and in assay [5] was > 100 µM throughout. Moreover, the IC50 in assay [6] was > 100 µM.
For the compound `O=C(Nc1ccc(OCc2ccccc2)c(Cl)c1)C(c1ccccc1)S(=O)(=O)O` (stereo not drawn), the IC50 in assay [1], in assay [7], in assay [2], in assay [4], in assay [5] and in assay [6] was > 200 µM each time.

What is called IC50 is the midpoint of a concentration-inhibition curve.
